Experimental data taken from the M2OR odorant receptor database.
Residue numbers refer to the chain shown, from its start.

Columns and labels:
Details in all cases: stereoisomer not certain
OR7A5 M81I = tested on: T1, OR7A5 M81I
T1 sequence (whole entry): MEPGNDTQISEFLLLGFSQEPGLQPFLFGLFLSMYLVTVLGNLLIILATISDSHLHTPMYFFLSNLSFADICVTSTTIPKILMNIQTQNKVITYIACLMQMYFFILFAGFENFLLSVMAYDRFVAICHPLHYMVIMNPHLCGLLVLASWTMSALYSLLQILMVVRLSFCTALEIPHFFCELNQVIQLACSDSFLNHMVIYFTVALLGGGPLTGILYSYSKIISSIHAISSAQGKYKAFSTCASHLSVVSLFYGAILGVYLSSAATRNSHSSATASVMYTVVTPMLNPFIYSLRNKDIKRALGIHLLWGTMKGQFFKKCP
Procedure, shortened: (§1)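 Transient luciferase assays in mammalian cell lines were common, though methods varied by source. The values come from published papers and their supplementary material, with extra details from the original authors when needed. Responsive refers to a measured signal the original authors judged statistically different from baseline, and non-responsive (inactive) to the remainder.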

OR7C1 (Homo sapiens) = target: T2, OR7C1 (Homo sapiens) (UniProt O76099)
T2 sequence (whole entry): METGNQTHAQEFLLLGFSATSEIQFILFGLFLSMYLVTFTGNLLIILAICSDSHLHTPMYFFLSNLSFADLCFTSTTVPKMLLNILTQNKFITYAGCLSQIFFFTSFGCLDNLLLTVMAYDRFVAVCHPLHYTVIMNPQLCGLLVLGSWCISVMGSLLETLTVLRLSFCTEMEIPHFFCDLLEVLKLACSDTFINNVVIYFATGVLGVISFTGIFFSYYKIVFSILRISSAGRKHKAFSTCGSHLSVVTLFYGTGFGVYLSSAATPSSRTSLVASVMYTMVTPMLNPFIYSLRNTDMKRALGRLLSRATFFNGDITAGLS
Procedure, shortened: as §1

OR7C1 V126I E171K = tested on: T3, OR7C1 V126I E171K
T3 sequence (whole entry): T2 sequence (whole entry) with V126I, E171K
Procedure, shortened: as §1

OR7C2 (Homo sapiens) = target: T4, OR7C2 (Homo sapiens) (UniProt O60412)
T4 sequence (whole entry): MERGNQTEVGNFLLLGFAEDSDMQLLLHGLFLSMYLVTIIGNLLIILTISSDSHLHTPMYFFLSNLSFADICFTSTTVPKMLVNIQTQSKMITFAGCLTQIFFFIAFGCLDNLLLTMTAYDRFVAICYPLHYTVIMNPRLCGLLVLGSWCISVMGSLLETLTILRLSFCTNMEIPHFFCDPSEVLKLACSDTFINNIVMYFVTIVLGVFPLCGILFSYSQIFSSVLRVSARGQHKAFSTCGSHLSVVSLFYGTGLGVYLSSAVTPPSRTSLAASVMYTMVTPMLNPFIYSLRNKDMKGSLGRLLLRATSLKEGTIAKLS
Procedure, shortened: as §1

OR7D2 (Homo sapiens) = target: T5, OR7D2 (Homo sapiens) (UniProt Q96RA2)
T5 sequence (whole entry): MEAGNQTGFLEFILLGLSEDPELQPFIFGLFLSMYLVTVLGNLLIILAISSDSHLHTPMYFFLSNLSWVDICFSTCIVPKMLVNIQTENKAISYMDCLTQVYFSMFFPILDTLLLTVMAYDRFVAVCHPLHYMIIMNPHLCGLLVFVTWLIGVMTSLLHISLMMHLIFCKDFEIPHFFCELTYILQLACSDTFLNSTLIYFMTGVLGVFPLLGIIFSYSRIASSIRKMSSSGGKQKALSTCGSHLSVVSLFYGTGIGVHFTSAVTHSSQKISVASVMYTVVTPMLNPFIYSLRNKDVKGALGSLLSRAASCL
Procedure, shortened: as §1

OR7D4 (Homo sapiens) = target: T6, OR7D4 (Homo sapiens) (UniProt Q8NG98)
T6 sequence (whole entry): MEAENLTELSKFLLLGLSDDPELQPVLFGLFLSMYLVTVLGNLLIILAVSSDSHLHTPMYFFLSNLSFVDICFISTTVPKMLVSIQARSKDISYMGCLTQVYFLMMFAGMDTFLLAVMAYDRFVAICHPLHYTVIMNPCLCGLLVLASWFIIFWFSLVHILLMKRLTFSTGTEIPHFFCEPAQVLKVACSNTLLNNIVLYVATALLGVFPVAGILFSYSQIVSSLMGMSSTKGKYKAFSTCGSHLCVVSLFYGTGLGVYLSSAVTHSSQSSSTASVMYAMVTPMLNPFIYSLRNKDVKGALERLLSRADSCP
Procedure, shortened: as §1

OR7D4 R88W = tested on: T7, OR7D4 R88W
T7 sequence (whole entry): T6 sequence (whole entry) with R88W
Procedure, shortened: as §1

OR7D4 = tested on: T8, OR7D4
T8 sequence (whole entry): T6 sequence (whole entry) with R88W, T133M
Procedure, shortened: as §1

OR7E24 (Homo sapiens) = target: T9, OR7E24 (Homo sapiens) (UniProt Q6IFN5)
T9 sequence (whole entry): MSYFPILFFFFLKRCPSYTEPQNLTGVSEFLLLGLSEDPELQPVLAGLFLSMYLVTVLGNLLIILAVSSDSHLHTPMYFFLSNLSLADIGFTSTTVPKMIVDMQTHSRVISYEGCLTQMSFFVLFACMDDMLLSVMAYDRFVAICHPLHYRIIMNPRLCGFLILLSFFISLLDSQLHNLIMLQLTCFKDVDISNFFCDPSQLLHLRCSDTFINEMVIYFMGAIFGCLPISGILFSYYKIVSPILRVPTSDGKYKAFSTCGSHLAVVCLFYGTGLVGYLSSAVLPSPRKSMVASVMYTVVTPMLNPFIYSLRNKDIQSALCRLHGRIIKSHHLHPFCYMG
Procedure, shortened: as §1

OR7G1 (Homo sapiens) = target: T10, OR7G1 (Homo sapiens) (UniProt Q8NGA0)
T10 sequence (whole entry): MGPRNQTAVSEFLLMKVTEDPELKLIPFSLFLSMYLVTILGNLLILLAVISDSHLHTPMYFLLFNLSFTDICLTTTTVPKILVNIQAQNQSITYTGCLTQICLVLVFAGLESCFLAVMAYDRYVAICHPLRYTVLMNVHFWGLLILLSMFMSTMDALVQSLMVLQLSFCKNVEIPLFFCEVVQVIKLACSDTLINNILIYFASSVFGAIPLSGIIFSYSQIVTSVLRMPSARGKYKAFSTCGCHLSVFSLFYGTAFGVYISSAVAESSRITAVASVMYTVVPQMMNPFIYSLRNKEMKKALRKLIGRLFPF
Procedure, shortened: as §1

Measured: odorant receptor agonist call;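 also: active if original authors judged signal statistically different from baseline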

CC1=NC(C)C(C)S1 (configuration not stated)
inactive: all assays above

CC(=O)c1c(C)c([N+](=O)[O-])c(C(C)(C)C)c([N+](=O)[O-])c1C
inactive: OR7C1 (Homo sapiens) | OR7C2 (Homo sapiens) | OR7D2 (Homo sapiens) | OR7D4 (Homo sapiens) | OR7E24 (Homo sapiens) | OR7G1 (Homo sapiens)

CCC(S)C(C)CO (configuration not stated)
inactive: OR7C1 (Homo sapiens) | OR7C2 (Homo sapiens) | OR7D2 (Homo sapiens) | OR7D4 (Homo sapiens) | OR7E24 (Homo sapiens) | OR7G1 (Homo sapiens)

CC(CO)CS (configuration not stated)
inactive: OR7C1 (Homo sapiens) | OR7C2 (Homo sapiens) | OR7D2 (Homo sapiens) | OR7D4 (Homo sapiens) | OR7E24 (Homo sapiens) | OR7G1 (Homo sapiens)

CCC1OC(=O)C(O)=C1C (configuration not stated)
inactive: all assays above

CC1CCCCCCCCCCCCC(=O)C1 (configuration not stated)
inactive: OR7C1 (Homo sapiens) | OR7C2 (Homo sapiens) | OR7D2 (Homo sapiens) | OR7D4 (Homo sapiens) | OR7E24 (Homo sapiens) | OR7G1 (Homo sapiens)

CCCCCC(S)C(C)CO (configuration not stated)
inactive: OR7C1 (Homo sapiens) | OR7C2 (Homo sapiens) | OR7D2 (Homo sapiens) | OR7D4 (Homo sapiens) | OR7E24 (Homo sapiens) | OR7G1 (Homo sapiens)

CCC1OC(C)=C(O)C1=O (configuration not stated)
inactive: all assays above

CC1=C(O)C(=O)OC1C (configuration not stated)
inactive: all assays above

CC1=C(O)C(=O)C(C)O1 (configuration not stated)
inactive: all assays above

CCCC(S)CCOC(C)=O (configuration not stated)
inactive: all assays above

CCCCCC(=O)C(C)C(C)=O (configuration not stated)
inactive: OR7C1 (Homo sapiens) | OR7C2 (Homo sapiens) | OR7D2 (Homo sapiens) | OR7D4 (Homo sapiens) | OR7E24 (Homo sapiens) | OR7G1 (Homo sapiens)

CCCCC(S)C(C)CO (configuration not stated)
inactive: OR7C1 (Homo sapiens) | OR7C2 (Homo sapiens) | OR7D2 (Homo sapiens) | OR7D4 (Homo sapiens) | OR7E24 (Homo sapiens) | OR7G1 (Homo sapiens)

CCCCCCC=CCCC=O
inactive: all assays above

Cc1cnc(C)c(C)n1
inactive: all assays above
